ChEMBL document CHEMBL1142242, “Indanylacetic acid derivatives carrying 4-thiazolyl-phenoxy tail groups, a new class of potent PPAR alpha/gamma/delta pan agonists: synthesis, structure-activity relationship, and in vivo efficacy” (J Med Chem, 2007)

Key:
[1] = target: T1, Peroxisome proliferator-activated receptor alpha (Homo sapiens, UniProt Q07869); assay: Agonist activity at human PPAR alpha by FRET assay; assay type: functional
T1 sequence (Q07869 whole entry): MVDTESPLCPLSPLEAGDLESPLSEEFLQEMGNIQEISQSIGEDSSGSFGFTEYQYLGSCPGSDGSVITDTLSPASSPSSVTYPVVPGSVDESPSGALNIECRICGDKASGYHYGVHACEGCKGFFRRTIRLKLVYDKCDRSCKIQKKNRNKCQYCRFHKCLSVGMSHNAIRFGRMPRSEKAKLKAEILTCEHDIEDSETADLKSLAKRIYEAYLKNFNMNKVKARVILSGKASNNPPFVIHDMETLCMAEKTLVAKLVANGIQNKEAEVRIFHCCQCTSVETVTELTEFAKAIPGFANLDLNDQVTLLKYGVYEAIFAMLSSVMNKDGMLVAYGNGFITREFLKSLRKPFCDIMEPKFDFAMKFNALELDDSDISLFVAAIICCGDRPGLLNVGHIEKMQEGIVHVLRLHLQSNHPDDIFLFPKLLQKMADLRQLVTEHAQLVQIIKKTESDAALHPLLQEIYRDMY
Outline: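 Human PPARα ligand binding domain (GST-tagged) association with biotin-labeled co-activator CBP; Eu-labeled anti-GST antibody and streptavidin-APC; incubated 2 h at rt in buffer with or without compound; fluorescence read at 615 or 655 nm emission, 340 nm excitation.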

[2] = target: T2, Peroxisome proliferator-activated receptor delta (Homo sapiens, UniProt Q03181); assay: Agonist activity at human PPAR delta by FRET assay; assay type: functional
T2 sequence (Q03181 whole entry): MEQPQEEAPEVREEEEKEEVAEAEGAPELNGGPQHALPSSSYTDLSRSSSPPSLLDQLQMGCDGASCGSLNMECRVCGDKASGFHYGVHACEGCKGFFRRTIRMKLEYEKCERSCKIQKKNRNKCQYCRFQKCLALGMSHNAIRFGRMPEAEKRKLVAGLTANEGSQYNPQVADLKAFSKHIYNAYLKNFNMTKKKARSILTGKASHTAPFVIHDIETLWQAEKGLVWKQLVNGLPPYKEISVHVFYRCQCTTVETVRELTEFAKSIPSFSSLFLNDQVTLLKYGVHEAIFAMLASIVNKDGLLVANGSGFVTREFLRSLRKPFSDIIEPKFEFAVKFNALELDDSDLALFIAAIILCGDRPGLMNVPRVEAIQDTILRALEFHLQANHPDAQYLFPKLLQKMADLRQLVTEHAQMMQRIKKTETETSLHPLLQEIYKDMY

[3] = target: T3, Peroxisome proliferator-activated receptor gamma (Mus musculus, UniProt P37238); assay: Agonist activity at PPAR gamma in mouse 3T3L1 cells assessed as increase in insulin receptor by IRBA; assay type: functional, cell-based, 3T3-L1
T3 sequence (P37238 whole entry): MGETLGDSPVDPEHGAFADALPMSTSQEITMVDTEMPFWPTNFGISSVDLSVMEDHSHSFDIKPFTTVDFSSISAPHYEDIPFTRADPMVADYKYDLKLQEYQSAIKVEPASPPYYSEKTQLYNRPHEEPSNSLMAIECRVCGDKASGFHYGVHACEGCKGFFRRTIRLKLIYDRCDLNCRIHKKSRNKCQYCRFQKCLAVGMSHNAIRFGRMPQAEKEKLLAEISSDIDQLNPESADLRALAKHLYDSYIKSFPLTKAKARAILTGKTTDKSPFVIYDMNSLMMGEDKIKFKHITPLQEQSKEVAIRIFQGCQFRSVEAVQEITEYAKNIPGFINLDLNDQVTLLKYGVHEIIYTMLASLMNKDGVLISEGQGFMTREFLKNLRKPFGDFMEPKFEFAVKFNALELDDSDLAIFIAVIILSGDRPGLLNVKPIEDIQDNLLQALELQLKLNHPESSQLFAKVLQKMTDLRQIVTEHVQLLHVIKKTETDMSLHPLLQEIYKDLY

SMILES | EC50 [1] | EC50 [2] | EC50 [3]
Cc1c(OCCCOc2ccc3c(c2)CC[C@H]3CC(=O)O)ccc2[nH]ccc12 | > 10 µM | 0.286 µM | 6.85 µM
CCCc1cc(-c2nc(C(F)(F)F)cs2)ccc1OCCCOc1ccc2c(c1)CC[C@H]2CC(=O)O | 0.197 µM | 0.0033 µM | 0.055 µM
O=C(O)C[C@@H]1CCc2cc(OCCCOc3ccc4cnoc4c3)ccc21 | > 10 µM | 0.828 µM | > 10 µM
Cc1ccc(OCCCOc2ccc3c(c2)CC[C@H]3CC(=O)O)c(C)c1 | 9.36 µM | 0.0046 µM | 2.18 µM
CCCc1c(OCCCOc2ccc3c(c2)CC[C@H]3CC(=O)O)ccc2c(C)noc12 | > 10 µM | 0.0021 µM | 0.173 µM
O=C(O)C[C@@H]1CCc2cc(OCCCOc3ccc4c(c3)ONC4(O)C(F)(F)F)ccc21 (stereo partly specified) | > 10 µM | 0.067 µM | 5 µM
COc1ccc(OCCCOc2ccc3c(c2)CC[C@H]3CC(=O)O)cc1 | > 10 µM | 0.0067 µM | 3 µM
CCCc1cc(-c2nc(CC)cs2)ccc1OCCCOc1ccc2c(c1)CC[C@H]2CC(=O)O | 0.147 µM | 0.011 µM | 0.045 µM
CCCc1cc(-c2nc(OCC)cs2)ccc1OCCCOc1ccc2c(c1)CC[C@H]2CC(=O)O | 0.105 µM | 0.002 µM | 0.041 µM
CCCc1cc(-c2nc(C)c(C(=O)N(C)C)s2)ccc1OCCCOc1ccc2c(c1)CC[C@H]2CC(=O)O | 0.14 µM | 0.0044 µM | 0.017 µM
Cc1coc2cc(OCCCOc3ccc4c(c3)CC[C@H]4CC(=O)O)ccc12 | > 10 µM | 0.008 µM | 1.95 µM
O=C(O)C[C@@H]1CCc2cc(OCCCOc3ccc(-c4ccc5cc[nH]c5c4)cc3)ccc21 | 6.6 µM | 0.0015 µM | 0.74 µM
CCCc1cc(-c2nc(CO)c(C(=O)O)s2)ccc1OCCCOc1ccc2c(c1)CC[C@H]2CC(=O)O | 6.49 µM | 0.012 µM | 0.891 µM
CCc1ccc(OCCCOc2ccc3c(c2)CC[C@H]3CC(=O)O)cc1 | 1.98 µM | 0.0089 µM | 6.2 µM
Cc1cc(-c2nc(C(F)(F)F)ns2)ccc1OCCCOc1ccc2c(c1)CC[C@H]2CC(=O)O | 0.52 µM | 0.0034 µM | 0.158 µM
O=C(O)C[C@@H]1CCc2cc(OCCCOc3ccc(-n4cnnc4)cc3Cl)ccc21 | 6.85 µM | 2.23 µM | 8.7 µM
O=C(O)C[C@@H]1CCc2cc(OCCCOc3ccc(-c4ccoc4)cc3)ccc21 | 3.27 µM | 0.0038 µM | 4.1 µM
Cc1cccc(OCCCOc2ccc3c(c2)CC[C@H]3CC(=O)O)c1 | > 10 µM | 0.056 µM | 8 µM
COc1cc(-c2nc(OC(C)C)cs2)ccc1OCCCOc1ccc2c(c1)CC[C@H]2CC(=O)O | 0.18 µM | 0.003 µM | 0.044 µM
O=C(O)C[C@@H]1CCc2cc(OCCCOc3ccc(-n4cncn4)cc3)ccc21 | > 10 µM | – | –
CCc1csc(-c2ccc(OCCCOc3ccc4c(c3)CC[C@H]4CC(=O)O)c(OC)c2)n1 | 0.254 µM | 0.0025 µM | 0.065 µM
Cc1cc2cc(OCCCOc3ccc4c(c3)CC[C@H]4CC(=O)O)ccc2[nH]1 | > 10 µM | 0.067 µM | 3.65 µM
COc1cccc(OCCCOc2ccc3c(c2)CC[C@H]3CC(=O)O)c1 | > 10 µM | 0.117 µM | –
CCCc1cc(-c2nc(C)c(C(=O)O)s2)ccc1OCCCOc1ccc2c(c1)CC[C@H]2CC(=O)O | 1.69 µM | 0.046 µM | 0.238 µM
CCCc1c(OCCCOc2ccc3c(c2)CC[C@H]3CC(=O)O)ccc2[nH]ccc12 | > 10 µM | 0.0062 µM | 0.46 µM
Cc1noc2c(C)c(OCCCOc3ccc4c(c3)CC[C@H]4CC(=O)O)ccc12 | > 10 µM | 0.0081 µM | 0.29 µM

SMILES | EC50 [1] | EC50 [2] | EC50 [3]
CCOc1cc(C)ccc1OCCCOc1ccc2c(c1)CC[C@H]2CC(=O)O | > 10 µM | 0.0022 µM | 1.24 µM
O=C(O)C[C@@H]1CCc2cc(OCCCOc3ccc(OC(F)(F)F)cc3)ccc21 | 6.8 µM | 0.013 µM | 1.02 µM
CCCc1cc(-c2nc(C)c(C(C)=O)s2)ccc1OCCCOc1ccc2c(c1)CC[C@H]2CC(=O)O | 0.175 µM | 0.018 µM | 0.017 µM
CCCc1cc(-c2nccs2)ccc1OCCCOc1ccc2c(c1)CC[C@H]2CC(=O)O | 0.111 µM | 0.0016 µM | 0.048 µM
O=C(O)C[C@@H]1CCc2cc(OCCCOc3ccc(-c4nc5c(s4)CCC5)cc3)ccc21 | 0.112 µM | 0.0013 µM | 1.2 µM
Cn1ccc2cc(OCCCOc3ccc4c(c3)CC[C@H]4CC(=O)O)ccc21 | 6.7 µM | 0.04 µM | 1.03 µM
C=CCc1c(OCCCOc2ccc3c(c2)CC[C@H]3CC(=O)O)ccc2[nH]ccc12 | > 10 µM | 0.018 µM | 3.3 µM
COc1cc(-c2nc(C(F)(F)F)cs2)ccc1OCCCOc1ccc2c(c1)CC[C@H]2CC(=O)O | 0.437 µM | 0.0029 µM | 0.327 µM
N#Cc1ccc(OCCCOc2ccc3c(c2)CC[C@H]3CC(=O)O)cc1 | 5.7 µM | 0.0073 µM | 0.637 µM
CCCc1cc(C#N)ccc1OCCCOc1ccc2c(c1)CC[C@H]2CC(=O)O | 3.95 µM | 0.025 µM | 0.57 µM
COc1csc(-c2ccc(OCCCOc3ccc4c(c3)CC[C@H]4CC(=O)O)c(OC)c2)n1 | 0.755 µM | 0.003 µM | 0.069 µM
COc1cc(-c2nc3c(s2)CCC3)ccc1OCCCOc1ccc2c(c1)CC[C@H]2CC(=O)O | 0.053 µM | 0.0041 µM | 0.116 µM
CCCc1cc(-c2nc(OCC)c(C)s2)ccc1OCCCOc1ccc2c(c1)CC[C@H]2CC(=O)O | 0.061 µM | 0.0032 µM | 0.034 µM
COc1cc(-c2nc3ccccc3s2)ccc1OCCCOc1ccc2c(c1)CC[C@H]2CC(=O)O | 0.526 µM | 0.0052 µM | –
COc1cc(-c2nc(C)cs2)ccc1OCCCOc1ccc2c(c1)CC[C@H]2CC(=O)O | 0.268 µM | 0.0027 µM | 0.96 µM
Cc1nc(-c2ccc(OCCCOc3ccc4c(c3)CC[C@H]4CC(=O)O)cc2)sc1C | 1.25 µM | 0.0029 µM | 0.28 µM
COc1cc(-c2nc3c(s2)CCCC3)ccc1OCCCOc1ccc2c(c1)CC[C@H]2CC(=O)O | 0.044 µM | 0.0033 µM | 0.084 µM
CC(=O)Nc1cc(-n2ccnn2)ccc1OCCCOc1ccc2c(c1)CC[C@H]2CC(=O)O | 9.2 µM | – | 5.6 µM
O=C(O)C[C@@H]1CCc2cc(OCCCOc3ccc(-c4ccsc4)cc3)ccc21 | > 10 µM | 0.0059 µM | 0.65 µM
CCOc1nc(-c2ccc(OCCCOc3ccc4c(c3)CC[C@H]4CC(=O)O)c(OC)c2)sc1C | 0.15 µM | 0.006 µM | 0.177 µM
CCc1ccc(OCCCOc2ccc3c(c2)CC[C@H]3CC(=O)O)c(OC)c1 | 0.7 µM | 0.0027 µM | 1.65 µM
COc1cc(-c2nccs2)ccc1OCCCOc1ccc2c(c1)CC[C@H]2CC(=O)O | 0.255 µM | – | 0.374 µM
CCCc1cc(Oc2ccccc2)ccc1OCCCOc1ccc2c(c1)CC[C@H]2CC(=O)O | > 10 µM | 0.0019 µM | –
CCCc1cc(C(F)(F)F)ccc1OCCCOc1ccc2c(c1)CC[C@H]2CC(=O)O | 1.14 µM | 0.0016 µM | –
O=C(O)C[C@@H]1CCc2cc(OCCCOc3ccc(-c4ccccc4)cc3)ccc21 | > 10 µM | 0.043 µM | –
COc1cc(-c2nc(C)c(C(=O)N(C)C)s2)ccc1OCCCOc1ccc2c(c1)CC[C@H]2CC(=O)O | 0.803 µM | 0.0021 µM | –
